Rows were chosen to be rich in hits. Some 2.3% of all compounds tested hit in one or more screens of this group.
TRPC4 act – activators of mouse TRPC4 channel; Q9QUQ5; HEK293 TRPC4beta/mu-opioid, Fluo4 calcium fluorescence; active compounds read high; B-score at 10 µM; 310,000 compounds, 0.49% hits; AID 2237;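 active means B-score above 5 SD of library B-scores, and initial fluorescence ratio not above library mean plus 5 SD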;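 further: positive B-score marks a calcium rise read as TRPC4 activation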
Target sequence (Q9QUQ5 whole entry, looked up): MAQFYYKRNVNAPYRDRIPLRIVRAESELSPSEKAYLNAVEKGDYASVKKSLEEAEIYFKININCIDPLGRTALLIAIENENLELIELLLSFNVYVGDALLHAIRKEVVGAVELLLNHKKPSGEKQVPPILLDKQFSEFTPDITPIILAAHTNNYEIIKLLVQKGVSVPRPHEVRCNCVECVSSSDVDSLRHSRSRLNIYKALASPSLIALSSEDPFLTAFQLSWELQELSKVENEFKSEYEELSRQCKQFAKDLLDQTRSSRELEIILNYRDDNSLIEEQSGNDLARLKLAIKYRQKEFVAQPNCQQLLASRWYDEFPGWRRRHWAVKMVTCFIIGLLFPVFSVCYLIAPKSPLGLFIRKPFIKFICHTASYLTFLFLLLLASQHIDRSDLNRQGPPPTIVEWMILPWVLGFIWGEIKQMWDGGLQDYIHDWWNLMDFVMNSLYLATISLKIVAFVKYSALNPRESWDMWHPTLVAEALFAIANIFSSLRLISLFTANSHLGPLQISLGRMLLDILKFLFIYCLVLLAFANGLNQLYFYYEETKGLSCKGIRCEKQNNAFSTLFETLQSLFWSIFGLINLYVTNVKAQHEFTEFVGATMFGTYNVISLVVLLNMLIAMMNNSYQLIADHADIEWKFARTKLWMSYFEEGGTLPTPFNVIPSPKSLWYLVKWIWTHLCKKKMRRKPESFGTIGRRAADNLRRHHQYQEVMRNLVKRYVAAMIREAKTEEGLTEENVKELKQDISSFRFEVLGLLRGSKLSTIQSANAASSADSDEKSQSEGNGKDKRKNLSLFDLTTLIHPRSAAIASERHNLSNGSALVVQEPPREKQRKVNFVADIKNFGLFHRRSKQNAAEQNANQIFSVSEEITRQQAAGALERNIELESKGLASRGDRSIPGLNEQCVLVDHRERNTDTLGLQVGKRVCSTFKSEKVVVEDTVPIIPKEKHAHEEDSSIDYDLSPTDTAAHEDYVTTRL
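Assay system: HEK293 stable line with TRPC4beta plus mu-opioid receptor; schedule: 45 min room-temperature Fluo4 loading, 110 s read; technique: kinetic Fluo4 calcium fluorescence; evaluation: integrated baseline-normalised fluorescence ratio, converted to per-well B score; controls: buffer (low) and maximal DAMGO (high)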
TRPC4 PAM – allosteric potentiators of mouse TRPC4 channel; 310,000 compounds, 0.42% hits; AID 2227; HEK293 TRPC4beta/mu-opioid, DAMGO EC20, Fluo-4 Ca2+ flux; active compounds read high; B-score at 10 µM;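 active means B-score of calcium response area above 5 SD of library B-scores, with initial fluorescence ratio within 5 SD of library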;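 further: B-score of integrated fluorescence ratio over time as area under calcium response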
TRPC4 inh – TRPC4 (mouse) channel inhibition; HEK293 TRPC4beta/mu-opioid, DAMGO-evoked Fluo4 calcium flux; active compounds read low; B-score at 10 µM; 300,000 compounds, 0.39% hits;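 active means B-score over 3 SD under the library average, no early fluorescence shift, positive overall ratio signal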
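Assay system – HEK293 line stably carrying TRPC4beta and mu-opioid receptor · Doses – single dose · Detection – Fluo4 calcium-dye fluorescence, kinetic read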
TRPC6 act – mouse TRPC6 channel activation; HEK293-TRPC6 membrane potential dye fluorescence; active compounds read high; B-score at 10 µM; 310,000 compounds, 0.13% hits; Q61143;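 active means B-score of the integrated fluorescence ratio above library mean plus 3 SD, and starting fluorescence ratio within library mean plus 5 SD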;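 further: higher score means more depolarization so channel activation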
TRPC6 inhibitor – mouse TRPC6 channel inhibition; AID 2553; 310,000 compounds, 1.1% hits; Q61143; B-score at 10 µM; HEK293-TRPC6, membrane potential dye, ACh-evoked depolarization; active compounds read low;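 active means B-score under library mean minus 3 SD, initial fluorescence not abnormally high, positive integrated signal ratio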;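 further: B-score derived from integrated fluorescence ratio over the kinetic read; more negative B-score means stronger inhibition of depolarization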
Starred values were filed as active, the others as inactive; i = inactive; . = no result given.

SMILES	TRPC4 act	TRPC4 PAM	TRPC4 inh	TRPC6 act	TRPC6 inhibitor
c1ccn2cc(C34CC5CC(CC(C5)C3)C4)nc2c1	i	i	-7*	i	i
CC(CN1CCCC(C(N)=O)C1)c1ccccc1 (configuration not stated)	131*	i	i	i	i
CC(C)(C)c1cc(Cl)ccc1OCCn1ccnc1	63*	42*	i	i	i
O=C(CCc1nc2ccccc2c(=O)[nH]1)Nc1cccc(S(=O)(=O)N2CCOCC2)c1	i	i	i	i	i
O=C(CCc1ccccc1)NNC(=S)NC(=O)c1ccccc1	150*	i	i	i	i
CCCN1CN(Cc2ccco2)c2nc3ccccc3n2C1	i	i	-6*	i	i
Cc1cc(OCC(=O)N2CCOCC2)ccc1[N+](=O)[O-]	i	i	i	i	i
CCOC(=O)C1(Cc2cccc(F)c2)CCN(Cc2cnn(CC)c2)CC1	125*	i	i	i	i
COc1cccc(OCc2cc(C(=O)N(C)Cc3nc4ccccc4[nH]3)no2)c1	i	i	i	i	i
CCOc1ccc(S(=O)(=O)Nc2cccc(C(=O)NCC(c3ccco3)N(C)C)c2)cc1 (configuration not stated)	i	i	i	i	i
CCc1ccc(NC(=S)N(CCCN2CCN(C)CC2)Cc2cccs2)cc1	i	10*	i	i	i
Cn1c(=O)c2c(nc(N3CCOCC3)n2CC(=O)C23CC4CC(CC(C4)C2)C3)n(C)c1=O	i	i	i	i	i
Cc1nn(C)cc1/C=N/NC(=O)C(C)(C)Oc1ccc(Cl)cc1	i	11*	i	i	i
O=C(Nc1cccnc1)C(Cc1ccccc1)n1cccc1 (configuration not stated)	i	i	i	i	i
Cc1ccnc(NC(=O)COC(=O)C23CC4CC(CC(C4)C2)C3)n1	i	35*	i	i	i
CCN1CC2=C(OC(N)=C(C#N)C2c2ccccc2)/C(=C\c2ccccc2)C1 (configuration not stated)	i	i	i	i	i
CCN(CC)CCOC(c1ccccc1)c1ccc(C)cc1 (configuration not stated)	i	i	i	i	i
COc1ccc(C(=O)Nc2ccccc2N2CCCC2)cc1	i	i	i	i	i
CCN1CCN(S(=O)(=O)Cc2ccccc2Cl)CC1	i	i	i	i	i
Cc1cc(NC(=O)Nc2cccc(Cl)c2)n(-c2ccccc2)n1	i	i	i	i	i
CC(C)n1c(SCC(=O)N2c3ccccc3Sc3ccccc32)nc2c1c(=O)n(C)c(=O)n2C	i	17*	i	i	i
COc1ccc(CN2CCC(n3nccc3NC(=O)CCc3ccccc3)CC2)c(C)c1C	82*	i	i	i	i
COc1cccc(N2C(=O)C3CCCN3C2c2cccs2)c1 (configuration not stated)	43*	i	i	i	i
CCOC(=O)c1oc2ccc(OC)cc2c1NC(=O)CN1CCN(C)CC1	88*	i	i	i	i
Cc1onc(-c2ccccc2Cl)c1C(=O)N1CCN(C/C=C/c2ccccc2)CC1	101*	i	i	i	i
SMILES	TRPC4 act	TRPC4 PAM	TRPC4 inh	TRPC6 act	TRPC6 inhibitor
CCOc1ccccc1N1CCN(Cc2ccco2)CC1	i	i	i	i	i
CCc1cc(OCCN(C)C)ccc1Cl	100*	26*	i	i	i
c1ccc(CN2CCN(Cc3c[nH]c4ccccc34)CC2)cc1	i	i	-6*	i	i
CCCOc1ccc(CCCN=C(N)N)cc1Cl	53*	i	i	i	i
CNC[C@H](CC1CCCCC1)NC[C@H](Cc1ccccc1)NCCC12CC3CC(CC(C3)C1)C2	152*	i	i	i	i
CC(=O)c1ccc(NC(=O)CNCC(c2ccccc2)N(C)C)cc1 (configuration not stated)	i	i	i	i	i
O=C(Nc1ncc(Br)s1)C(Cc1ccccc1)n1cccc1 (configuration not stated)	i	36*	i	i	i
CCOc1ccc(S(=O)(=O)Nc2cccc(Cl)c2)cc1	i	i	i	i	i
CC(=O)N1c2ccccc2C(C)(c2ccccc2)CC1(C)C (configuration not stated)	i	i	-6*	i	i
COC(=O)C1=C(C)N(Cc2ccccc2)C(=S)N[C@H]1c1cccc(F)c1	i	i	-5*	i	i
Cc1cccc(NS(=O)(=O)c2ccc(-n3cccn3)cc2)c1C	i	i	i	i	i
CC1CCN(S(=O)(=O)CCNC(=O)c2ccc(F)cc2)CC1	i	i	i	i	i
COc1ccc(CNCc2cccc(Oc3ccccc3)c2)cc1	i	i	-6*	i	i
COc1ccccc1CNC(=O)c1cc(S(=O)(=O)N2CCCC2)cn1C	i	i	i	i	i
Cc1cc(OCC(=O)Nc2ccc(S(=O)(=O)N3CCN(C)CC3)cc2)ccc1Cl	i	i	i	i	i
O=C(Nc1ccc(S(=O)(=O)N2CCCC2)cc1)c1cc(F)c(F)cc1Cl	i	i	i	i	i
CC(Oc1ccc(C(=O)c2ccccc2)cc1)C(=O)Nc1ccc(S(N)(=O)=O)cc1 (configuration not stated)	58*	i	i	i	i
O=C(CSc1nnc(NC(=O)c2ccccc2Cl)s1)Nc1ccc2c(c1)oc1ccccc12	i	i	i	i	i
CC(C)(C)NC(=O)CSc1ncnc2c1cnn2-c1ccccc1	i	i	i	i	i
CCOC(=O)[C@@H]1[C@H]2COc3ccc(Br)cc3[C@@H]2N2C(=O)N(c3ccc(C(F)(F)F)cc3)C(=O)[C@]12C	i	i	i	i	i
Cc1cc(Cl)cc2c1NC(=O)[C@]21[C@@H]2C(=O)N(Cc3ccccc3)C(=O)[C@@H]2[C@@H]2CCCN21	50*	i	i	i	i
CCCOc1ccc(C(=O)NCCC(=O)NCCCC(=O)O)cc1	i	i	i	i	i
COc1cccc(OCC(O)CN2CCN(C)CC2)c1 (configuration not stated)	i	i	i	i	i
CCOC(=O)C1(Cc2ccccc2)CCN(Cc2cn[nH]c2-c2ccccc2)CC1	126*	i	i	i	i
C#CCNC(=O)C1=C[C@H](C2CCCCC2)C[C@H](OCc2ccc(CO)cc2)O1	57*	i	i	i	i
